Laboratory results taken from PMC3572763 (Molecular pharmaceutics, 2013).
Read-outs that look alike come from different tables or passages of the source.

Assays:
[1] = Chemical stability in pH buffers; format: physicochemical; conditions: for T1/2 −pH 6.0: pH 6.0 buffer; for T1/2 −pH 6.0 / T1/2 pH 7.4: value given in h; for T1/2 pH 7.4: pH 7.4 buffer
Caco-2 monolayers = assay: Caco-2 cell monolayers permeability; format: in vitro ADME, human; conditions: A to B
PEPT1 [2] = biological target: T1, PEPT1 (Homo sapiens, UniProt P46059); assay: [3H]Gly-Sar uptake inhibition in Caco-2 cells; format: cell-based
T1 sequence (P46059 1-708): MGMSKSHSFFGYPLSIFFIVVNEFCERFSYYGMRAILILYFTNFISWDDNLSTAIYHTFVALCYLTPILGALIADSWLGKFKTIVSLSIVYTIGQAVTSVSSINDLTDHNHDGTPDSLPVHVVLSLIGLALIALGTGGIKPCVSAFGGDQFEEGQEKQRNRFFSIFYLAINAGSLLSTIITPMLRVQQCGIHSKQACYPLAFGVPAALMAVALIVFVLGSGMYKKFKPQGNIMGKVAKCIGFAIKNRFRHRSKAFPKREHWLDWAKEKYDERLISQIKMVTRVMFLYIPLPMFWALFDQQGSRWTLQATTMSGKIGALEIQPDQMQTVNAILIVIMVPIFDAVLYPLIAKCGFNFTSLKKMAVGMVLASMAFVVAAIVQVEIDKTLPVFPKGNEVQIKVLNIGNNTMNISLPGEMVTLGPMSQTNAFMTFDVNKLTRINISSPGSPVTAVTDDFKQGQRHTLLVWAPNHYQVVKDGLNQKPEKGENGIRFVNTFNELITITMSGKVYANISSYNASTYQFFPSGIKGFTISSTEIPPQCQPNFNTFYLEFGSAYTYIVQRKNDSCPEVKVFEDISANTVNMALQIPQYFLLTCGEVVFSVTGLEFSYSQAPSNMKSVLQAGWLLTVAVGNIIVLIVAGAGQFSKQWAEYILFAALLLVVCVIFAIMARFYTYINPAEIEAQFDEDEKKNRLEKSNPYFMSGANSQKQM
Procedure, shortened: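 Caco-2 cells seeded at 5.0 × 10^4/well and grown 10 days. Washed and preincubated 15 min in pH 6.0 MES uptake buffer, then exposed 30 min at 37°C to 10 μM Gly-Sar (~1% [3H]) plus test compound 0.05–5 mM. Cells washed with ice-cold PBS, lysed in MeOH/water 1:1, counted by scintillation; IC50 by nonlinear fit; mean ± SEM, n = 3.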

PEPT1 [3] = biological target: T1, PEPT1; assay: Direct uptake in PEPT1 over-expressing HeLa cells; format: cell-based; conditions: 1 mM
rat jejunum = assay: Single-pass intestinal; format: in vivo; conditions: rat jejunal perfusion
[4] = mice; for AUC24hr / Cmax / Tmax hrs: GOCarb measured in plasma; for oral bioavailability: 10 mg/kg oral gavage relative to 1 mg/kg IV
[5] = test system: human lysosomal neuraminidase; conditions: cited from earlier work
[6] = test system: H1N1 NWS/33 strain of influenza; conditions: cited from earlier work
[7] = cited from earlier work
Type A strains = conditions: tissue culture; cited from earlier work
Type B strains = conditions: tissue culture; cited from earlier work
[8] = from literature, cited from earlier work
[9] = literature; cited from earlier work

## CCOC(=O)C1=C[C@@H](OC(CC)CC)[C@H](NC(C)=O)[C@@H](NC(=N)N)C1 [GOC ethyl ester]
[1]
  T1/2 −pH 6.0: >20h
  T1/2 pH 7.4: >20h

## CCC(CC)O[C@@H]1C=C(C(=O)O)C[C@H](NC(=N)N)[C@H]1NC(C)=O [GOCarb, 4-Guanidine oseltamivir carboxylate]
[1]; all pHs, up to 20 hours
  hydrolysis in buffers: limited hydrolysis
[1]
  T1/2 −pH 6.0: >20h
  T1/2 pH 7.4: >20h
Caco-2 monolayers
  permeability across Caco-2 monolayers: negligible permeability
PEPT1 [2]
  competition with [3H]Gly-Sar: little competition
PEPT1 [3]
  uptake into transfected or non-transfected cells: virtually no uptake
Rat jejunum
  jejunal permeability: very low permeability
Rat jejunum; listed as parent drug
  jejunal permeability: essentially zero permeability
[4]; 1 mg/kg IV
  AUC24hr: 487 ± 206 ng·h/mL
[4]; 10 mg/kg po-fasted
  AUC24hr: 278 ± 52 ng·h/mL
  Cmax: 50.9 ± 35.8 ng/mL
  Tmax hrs: 1.3 ± 0.6 h
[4]; 10 mg/kg po-fed
  AUC24hr: 291 ± 87 ng·h/mL
  Cmax: 65.4 ± 26.8 ng/mL
  Tmax hrs: 3.0 ± 1.2 h
[4]; fasted
  oral bioavailability: approximately 5%
[4]; fed
  oral bioavailability: approximately 5%
[5]
  fold more potent in inhibiting human lysosomal neuraminidase as compared to OC: ~ 10 fold
[6]; H1N1 NWS/33 strain of influenza
  IC50: 0.9 nM
[6]; versus the A/NWS/33 virus, dashed line in Figure 8
  approximate EC50: ~5 ng/mL
[7]; in rats
  intestinal permeability: < 5%
[7]; species not stated in abstract
  oral bioavailability: 4%
Type A strains
  fold more potent than OC: approximately 100 fold
Type B strains
  fold more potent than OC: ~13 fold

## CC(C)[C@H](N)C(=O)OCCOCn1cnc2c(=O)[nH]c(N)nc21 [Valacyclovir]
[8]; pH 6.0
  T1/2 −pH 6.0: ND^b 69.7 h^c
[8]; pH 7.4
  T1/2 pH 7.4: ND^b >8 h^c
[9]
  bioavailability in humans: up to 80%
